Results taken from ChEMBL document CHEMBL1629574, “Novel chimeric beta-lactamase CTX-M-64, a hybrid of CTX-M-15-like and CTX-M-14 beta-lactamases, found in a Shigella sonnei strain resistant to various oxyimino-cephalosporins, including ceftazidime” (Antimicrob Agents Chemother, 2009).
In brackets after ≈: the same amount, converted by molar mass.

Key:
Escherichia coli [1] = assay: Antimicrobial activity against Escherichia coli XL-1 Blue transconjugant harboring beta-lactamase CTX-M-64 by broth microdilution method; type: functional
Shigella sonnei [2] = assay: Antimicrobial activity against Shigella sonnei UIH-1 expressing beta-lactamase CTX-M-64 by broth microdilution method; type: functional
How it was run: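 MICs determined by CLSI broth microdilution on an automated panel system. […] Susceptibility categories assigned by CLSI criteria.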

Escherichia coli [3] = assay: Antimicrobial activity against rifampicin-resistant Escherichia coli X1037 transconjugant by broth microdilution method; type: functional
Shigella sonnei [4] = conditions: UIH-1
Shigella sonnei [5] = assay: Activity at Shigella sonnei UIH-1 beta-lactamase CTX-M-64 by spectrophotometry
How it was run: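 Recombinant enzyme from E. coli BL21(DE3)pLysS/pET29a, purified by cation exchange and gel filtration. Assays at 37°C in 50 mM phosphate pH 7.0, six substrate concentrations, UV-vis readout. Km and kcat from Michaelis-Menten fits of initial rates.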

Escherichia coli [6] = assay: Antimicrobial activity against rifampicin-resistant Escherichia coli X1037 by broth microdilution method; type: functional
Escherichia coli [7] = assay: Antimicrobial activity against Escherichia coli XL-1 Blue harboring plasmid CL1920 by broth microdilution method; type: functional
Escherichia coli [8] = assay: Antimicrobial activity against Escherichia coli XL-1 Blue harboring plasmid CL1920 by broth microdilution method in presence of 4 ug/ml beta-lactamase inhibitor clavulanic acid; type: functional
Escherichia coli [9] = assay: Antimicrobial activity against Escherichia coli XL-1 Blue transconjugant harboring beta-lactamase CTX-M-64 by broth microdilution method in presence of 4 ug/ml beta-lactamase inhibitor clavulanic acid; type: functional
Escherichia coli [10] = assay: Antimicrobial activity against rifampicin-resistant Escherichia coli X1037 transconjugant by broth microdilution method in presence of 4 ug/ml beta-lactamase inhibitor clavulanic acid; type: functional
Shigella sonnei [11] = assay: Antimicrobial activity against Shigella sonnei UIH-1 expressing beta-lactamase CTX-M-64 by broth microdilution method in presence of 4 ug/ml beta-lactamase inhibitor clavulanic acid; type: functional
Escherichia coli [12] = assay: Antimicrobial activity against rifampicin-resistant Escherichia coli X1037 by broth microdilution method in presence of 4 ug/ml beta-lactamase inhibitor clavulanic acid; type: functional
Shigella sonnei [13] = assay: Antimicrobial activity against Shigella sonnei UIH-1 expressing beta-lactamase CTX-M-64 by broth microdilution method in presence of beta-lactamase inhibitor clavulanic acid
Escherichia coli [14] = assay: Antimicrobial activity against rifampicin-resistant Escherichia coli X1037 transconjugant by broth microdilution method in presence of beta-lactamase inhibitor clavulanic acid
Escherichia coli [15] = assay: Antimicrobial activity against rifampicin-resistant Escherichia coli X1037 by broth microdilution method in presence of beta-lactamase inhibitor clavulanic acid
Escherichia coli [16] = assay: Antimicrobial activity against Escherichia coli XL-1 Blue harboring plasmid CL1920 by broth microdilution method in presence of beta-lactamase inhibitor clavulanic acid
Escherichia coli [17] = assay: Antimicrobial activity against rifampicin-resistant Escherichia coli X1037 transconjugant by disk diffusion method; type: functional
How it was run: (§1)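 Non-β-lactam agents were tested by CLSI disk diffusion. Susceptibility categories were assigned by CLSI criteria.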

Escherichia coli [18] = assay: Antimicrobial activity against Escherichia coli XL-1 Blue harboring plasmid CL1920 by disk diffusion method; type: functional
Escherichia coli [19] = assay: Antimicrobial activity against rifampicin-resistant Escherichia coli X1037 by disk diffusion method; type: functional; how it was run: as §1
Escherichia coli [20] = assay: Antimicrobial activity against Escherichia coli XL-1 Blue transconjugant harboring beta-lactamase CTX-M-64 by disk diffusion method; type: functional; how it was run: as §1
Shigella sonnei [21] = assay: Antimicrobial activity against Shigella sonnei UIH-1 expressing beta-lactamase CTX-M-64 by disk diffusion method; type: functional
How it was run: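 Non-β-lactam susceptibility determined by CLSI disk diffusion on the clinical isolate. Categories assigned by CLSI criteria.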

[22] = Inhibition of Shigella sonnei UIH-1 beta-lactamase CTX-M-64 by spectrophotometry in presence of 100 uM nitrocefin
How it was run: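 Recombinant CTX-M-64 was expressed from pET29a in E. coli BL21(DE3)pLysS (0.5 mM IPTG, 3 h, 37°C). It was purified by SP cation exchange (MES pH 6.0, NaCl gradient) then gel filtration. Enzyme was preincubated 5 min at 37°C with varied clavulanic acid before adding 100 μM nitrocefin. Hydrolysis was read at 485 nm in 50 mM phosphate pH 7.0, 37°C. IC50 is the inhibitor level halving the rate.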

[23] = Escherichia coli, XL-1 Blue, read-out: MIC
[24] = Shigella sonnei, UIH-1, read-out: MIC

SMILES	MIC (Escherichia coli [1]; [23]) [µg/mL]	MIC (Shigella sonnei [2]; [24]) [µg/mL]	MIC (Escherichia coli [3]) [µg/mL]	MIC (Escherichia coli [6]) [µg/mL]	MIC (Escherichia coli [7]) [µg/mL]	also measured
C[C@H]1[C@H](NC(=O)/C(=N\OC(C)(C)C(=O)O)c2csc(N)n2)C(=O)N1S(=O)(=O)O [AZTREONAM]	1020 (≈ 2350 µM)	32 (≈ 73.5 µM)	64 (≈ 147 µM)			
CO/N=C(\C(=O)N[C@@H]1C(=O)N2C(C(=O)[O-])=C(C[N+]3(C)CCCC3)CS[C@H]12)c1csc(N)n1	> 32	> 32	> 32			kcat/Km (Shigella sonnei [4]): 1.3 ×10⁵ /M/s; Km (Shigella sonnei [5]): 505 µM; kcat (Shigella sonnei [5]): 67.7 s⁻¹
CO/N=C(\C(=O)N[C@@H]1C(=O)N2C(C(=O)[O-])=C(C[n+]3cccc4c3CCC4)CS[C@H]12)c1csc(N)n1 [CEFPIROME]	> 16	> 16	> 16	≤ 1	≤ 1	
CO/N=C(\C(=O)N[C@@H]1C(=O)N2C(C(=O)O)=C(COC(C)=O)CS[C@H]12)c1csc(N)n1 [CEFOTAXIME]		1020 (≈ 2250 µM)	2050 (≈ 4500 µM)	≤ 0.25	≤ 0.25	kcat/Km (Shigella sonnei [4]): 1.9 ×10⁶ /M/s; MIC (Escherichia coli [1]): >2048 µg/mL; MIC (Escherichia coli [8]): ≤ 0.12 µg/mL; MIC (Escherichia coli [9]): ≤ 0.12 µg/mL; MIC (Escherichia coli [10]): ≤ 0.12 µg/mL; MIC (Shigella sonnei [11]): ≤ 0.12 µg/mL; MIC (Escherichia coli [12]): ≤ 0.12 µg/mL; Km (Shigella sonnei [5]): 103 µM; kcat (Shigella sonnei [5]): 197 s⁻¹
CC1(C)S[C@@H]2[C@H](NC(=O)[C@H](N)c3ccc(O)cc3)C(=O)N2[C@H]1C(=O)O [AMOXICILLIN]	8 (≈ 21.9 µM)	2 (≈ 5.47 µM)	2 (≈ 5.47 µM)	≤ 1	2 (≈ 5.47 µM)	MIC (Shigella sonnei [13]): 2 µg/mL; MIC (Escherichia coli [14]): 2 µg/mL; MIC (Escherichia coli [9]): 8 µg/mL; MIC (Escherichia coli [15]): ≤ 1 µg/mL; MIC (Escherichia coli [16]): 2 µg/mL
CO/N=C(\C(=O)N[C@@H]1C(=O)N2C(C(=O)[O-])=C(C[n+]3ccn4ncccc43)CS[C@H]12)c1nsc(N)n1 [CEFOZOPRAN]	> 16	> 16	> 16	≤ 1	≤ 1	
CO[C@@]1(NC(=O)CSC(F)F)C(=O)N2C(C(=O)O)=C(CSc3nnnn3CCO)CO[C@@H]21 [FLOMOXEF]						MIC (Escherichia coli [17]): ≤ 1 µg/mL; MIC (Escherichia coli [18]): ≤ 1 µg/mL; MIC (Escherichia coli [19]): ≤ 1 µg/mL; MIC (Escherichia coli [20]): ≤ 1 µg/mL; MIC (Shigella sonnei [21]): ≤ 1 µg/mL
C[C@@H](O)[C@H]1C(=O)N2C(C(=O)O)=C(SCCNC=N)C[C@H]12 [IMIPENEM ANHYDROUS]	≤ 0.5	≤ 0.5	≤ 0.5	≤ 0.5	≤ 0.5	
CCN1CCN(C(=O)N[C@@H](C(=O)N[C@@H]2C(=O)N3[C@@H]2SC(C)(C)[C@@H]3C(=O)O)c2ccccc2)C(=O)C1=O [PIPERACILLIN]	> 64	> 64	> 64	≤ 8	≤ 8	
CO[C@@]1(NC(=O)C2SC(=C(C(N)=O)C(=O)O)S2)C(=O)N2C(C(=O)O)=C(CSc3nnnn3C)CS[C@@H]21 (stereo partly specified) [CEFOTETAN]	8 (≈ 13.9 µM)	≤ 0.5	≤ 0.5	≤ 0.5	≤ 0.5	
CO/N=C(\C(=O)N[C@@H]1C(=O)N2C(C(=O)O)=C(CSc3nc(=O)c(O)nn3C)CS[C@H]12)c1csc(N)n1 [CEFTRIAXONE]	2050 (≈ 3690 µM)	1020 (≈ 1850 µM)	2050 (≈ 3690 µM)	≤ 0.25	≤ 0.25	
Cc1nnc(SCC2=C(C(=O)O)N3C(=O)[C@@H](NC(=O)Cn4cnnn4)[C@H]3SC2)s1 [CEFAZOLIN]						MIC (Escherichia coli [17]): > 16 µg/mL; MIC (Escherichia coli [20]): > 16 µg/mL; MIC (Shigella sonnei [21]): > 16 µg/mL
COCC1=C(C(=O)O)N2C(=O)[C@@H](NC(=O)/C(=N\OC)c3csc(N)n3)[C@H]2SC1 [CEFPODOXIME]	> 64	> 64	> 64	≤ 0.5	≤ 0.5	
N[C@@H](C(=O)N[C@@H]1C(=O)N2C(C(=O)O)=C(Cl)CS[C@H]12)c1ccccc1 [CEFACLOR ANHYDROUS]	> 16	> 16	> 16	≤ 2	≤ 2	
O=C(O)[C@H]1/C(=C/CO)O[C@@H]2CC(=O)N21 [CLAVULANIC ACID]						IC50 [22]: 0.01 µM
C[C@@H](O)[C@H]1C(=O)N2C(C(=O)O)=C(S[C@@H]3CN[C@H](C(=O)N(C)C)C3)[C@H](C)[C@H]12 [MEROPENEM]	≤ 0.5	≤ 0.5	≤ 0.5	≤ 0.5	≤ 0.5	
CC1(C)S[C@@H]2[C@H](NC(=O)[C@H](N)c3ccccc3)C(=O)N2[C@H]1C(=O)O [AMPICILLIN]	> 16	> 16	> 16	≤ 2	≤ 2	kcat/Km (Shigella sonnei [4]): 1.9 ×10⁶ /M/s; Km (Shigella sonnei [5]): 19.5 µM; kcat (Shigella sonnei [5]): 36.9 s⁻¹
CO[C@@]1(NC(=O)Cc2cccs2)C(=O)N2C(C(=O)O)=C(COC(N)=O)CS[C@@H]21 [CEFOXITIN]	8 (≈ 18.7 µM)	≤ 2	≤ 2	≤ 2	4 (≈ 9.36 µM)	
CO[C@@]1(NC(=O)CSCC#N)C(=O)N2C(C(=O)O)=C(CSc3nnnn3C)CS[C@@H]21 [CEFMETAZOLE]	1 (≈ 2.12 µM)		1 (≈ 2.12 µM)	≤ 0.5	1 (≈ 2.12 µM)	MIC (Shigella sonnei [2]): <=0.5 ug ml-1
O=C(Cc1cccs1)N[C@@H]1C(=O)N2C(C(=O)O)=C(/C=C/c3ccc([N+](=O)[O-])cc3[N+](=O)[O-])CS[C@H]12						kcat/Km (Shigella sonnei [4]): 1.7 ×10⁷ /M/s; Km (Shigella sonnei [5]): 14.8 µM; kcat (Shigella sonnei [5]): 252 s⁻¹
CC(=O)OCC1=C(C(=O)O)N2C(=O)[C@@H](NC(=O)Cc3cccs3)[C@H]2SC1						kcat/Km (Shigella sonnei [4]): 4.9 ×10⁶ /M/s; Km (Shigella sonnei [5]): 37.9 µM; kcat (Shigella sonnei [5]): 185 s⁻¹
CN(C)CCn1nnnc1SCC1=C(C(=O)O)N2C(=O)[C@@H](NC(=O)Cc3csc(N)n3)[C@H]2SC1 [CEFOTIAM]						MIC (Escherichia coli [17]): > 16 µg/mL; MIC (Escherichia coli [18]): ≤ 8 µg/mL; MIC (Escherichia coli [19]): ≤ 8 µg/mL; MIC (Escherichia coli [20]): > 16 µg/mL; MIC (Shigella sonnei [21]): > 16 µg/mL
CC(C)(O/N=C(\C(=O)N[C@@H]1C(=O)N2C(C(=O)[O-])=C(C[n+]3ccccc3)CS[C@H]12)c1csc(N)n1)C(=O)O [CEFTAZIDIME]	2050 (≈ 3750 µM)	32 (≈ 58.5 µM)	64 (≈ 117 µM)	≤ 0.25	≤ 0.25	MIC (Escherichia coli [8]): ≤ 0.12 µg/mL; MIC (Escherichia coli [9]): ≤ 0.5 µg/mL; MIC (Escherichia coli [10]): ≤ 0.12 µg/mL; MIC (Shigella sonnei [11]): ≤ 0.12 µg/mL; MIC (Escherichia coli [12]): ≤ 0.12 µg/mL; Ki [22]: > 10000 µM
